In paper PMC7217734 (Journal of biomolecular structure & dynamics, 2019):
Residues, ends and D or L forms follow the SMILES beside them.

Legend:
[1] = target: T1, peptide 91a (coil 1A of vimentin) (Homo sapiens, UniProt P08670, A91E/F96L/I92R/N93L/Q126R/Q127R/T94A/V121L); experiment: Isothermal titration calorimetry; format: binding; conditions: NANO ITC; 374a 0.540mM in syringe, 91a 0.095mM in cell
T1 sequence (P08670 with tags, fused parts or gaps V121L/Q126R/Q127R limits assumed): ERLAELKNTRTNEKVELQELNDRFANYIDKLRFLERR
Procedure, shortened: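 The peptides were dissolved in 10 mM Tris pH 8.0. In a low-volume nano calorimeter, the syringe peptide was titrated into the cell peptide in 20 injections of 2.5 µl. Raw heat rate was recorded in µJ/s, and each injection peak was integrated to µJ. The isotherm gave the dissociation constant and stoichiometry n.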

Dynamic light scattering = format: physicochemical; conditions: 25°C, 1 mg/ml; 50mM NaCl, 10mM Tris-HCl (pH 7.5); individual peptide

## CC[C@H](C)[C@H](NC(=O)[C@H](CCC(=O)O)NC(=O)[C@@H](NC(=O)[C@H](CC(=O)O)NC(=O)[C@H](CC(C)C)NC(=O)[C@H](C)NC(=O)[C@H](CCSC)NC(=O)[C@H](CCCCN)NC(=O)[C@@H](NC(=O)[C@H](CC(N)=O)NC(=O)[C@H](CC(C)C)NC(=O)[C@H](CC(C)C)NC(=O)[C@H](CC(=O)O)NC(=O)[C@H](CCC(N)=O)NC(=O)[C@H](Cc1ccc(O)cc1)NC(=O)[C@H](CCC(=O)O)NC(=O)[C@H](CCCNC(=N)N)NC(=O)[C@H](CCC(=O)O)NC(=O)[C@H](CC(C)C)NC(=O)[C@H](CCCNC(=N)N)NC(=O)[C@H](C)NC(=O)[C@H](CC(C)C)NC(=O)[C@H](CCC(=O)O)NC(=O)[C@@H](N)CCC(=O)O)C(C)C)[C@@H](C)CC)C(=O)N[C@@H](C)C(=O)N[C@H](C(=O)N[C@@H](Cc1ccc(O)cc1)C(=O)N[C@@H](CCCNC(=N)N)C(=O)N[C@@H](CCCCN)C(=O)N[C@@H](CC(C)C)C(=O)N[C@@H](CC(C)C)C(=O)N[C@@H](CCC(=O)O)C(=O)N[C@@H](C)C(=O)N[C@@H](CC(C)C)C(=O)N[C@@H](CCC(=O)O)C(=O)N[C@@H](CO)C(=O)N[C@@H](CCCNC(=N)N)C(=O)O)[C@@H](C)O [peptide 374a] (H-EELARLEREYQDLLNVKMALDIEIATYRKLLEALESR-OH; N-terminus and C-terminus assumed)
[1]
  stoichiometric ratio n: ~1
  thermodynamic character of interaction, in words: enthalpy-driven interaction
Dynamic light scattering
  aggregation by DLS, in words: aggregation is occurring
